Data reported in PubChem BioAssay.
The source made the active and inactive calls. Cut-off read from the data, not from the text of the source, unless noted: active = inhibition above about 30%; inactive = the rest.

Key:
[1] = SK-BR-3 cell growth inhibitors, pilot screen, 24 h, human (AID 572;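 active = viability at or below 10% of carrier control in both of two separate runs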;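 note: compound exposure lasted between 18 and 24 h rather than exactly 24 h; 100% = carrier-treated control wells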); conditions: SK-BR-3 viability, CellTiter-Glo luminescence, at 10 µM, stronger effect = lower value
[2] = HUVEC growth inhibition – cell-based, human, primary screen (AID 575;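 active = viability at or below 30% in both replicate assays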;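 note: 100% = median of untreated cell wells with 0.1% DMSO on each plate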); conditions: HUVEC proliferation, CellTiter-Glo luminescence, 72 h; at 10 µM; stronger effect = lower value
Method in brief: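 Assay system: primary human umbilical vein endothelial cells / Buffer or medium: endothelial basal medium with 2% FBS plus growth supplements / Compound dosing: one dose, 10 µM final, 0.1% DMSO / Timing: 72 h treatment at 37 °C / Signal: CTG luminescence / Benchmarks: 32 DMSO-only cell-control wells (high), 32 MePR drug-control wells (low) per plate / Plate: collagen-coated 384-well format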

[3] = growth inhibitors of H69AR lung tumor, primary screen, human, duplicate replicates (AID 580;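 active = viability at or under a set limit in both replicates, limit being median viability minus 3 SD, cut at about 48% in these data, passing the limit was not always enough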;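 note: 100% = mean luminescence of untreated wells and 0% = no signal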); conditions: H69AR lung tumor cells viability, ATP luminescence, 72 h; at 10 µM; stronger effect = lower value
[4] = reversal of MRP1-mediated doxorubicin resistance, pilot screen, H69AR cells, doxorubicin co-treatment (AID 601;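 active = viability loss from added drug above about 55%, and viability with drug at most 40%, in both replicates, limit read from the data, passing the limit was not always enough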); conditions: CellTiter-Glo, 72 h, at 10 µM; for differential viability (reversal): stronger effect = higher value
[5] = 384-well plate pilot, post-Golgi transport modulator project, inhibition of yeast transport mutant growth (AID 636; in the data active = inhibition above about 31%); conditions: absorbance 615 nm, about 18 h, stronger effect = higher value
[6] = growth suppression of yeast trafficking mutant, preliminary HTS, modulators of trafficking downstream of Golgi apparatus project, 1536-format plate, OD 615 nm (AID 637); conditions: yeast transport mutant growth, absorbance 615 nm, 18 h; stronger effect = higher value
[7] = H69AR cells + 2 uM doxorubicin, measured here: viability with 2 uM doxorubicin, stronger effect = lower value
[8] = H69AR cells, compound alone cytotoxicity

SMILES	viability [1]	viability [2]	viability [3]	differential viability (reversal) ([4]; H69AR cells + 2 uM doxorubicin)	viability [4, 7] [%]	viability [4, 8] [%]	inhibition [5]	inhibition [6]
Cn1c(=O)c2c(nc(N3CCN(c4ccccc4)CC3)n2CCCc2ccccc2)n(C)c1=O	68% (inactive)	90.6% (inactive)	84.1% (inactive)	1.85% (inactive)	82.2	84.1	-3.33% (inactive)	7.09% (inactive)
Fc1ccccc1Cn1nnc2c(-n3ccnc3)ncnc21	115% (inactive)	99.9% (inactive)	92.3% (inactive)	15.2% (inactive)	77.1	92.3	-3.01% (inactive)	-3.71% (inactive)
CN(C(=O)c1ccccn1)c1nnc(-c2cccnc2)s1	97% (inactive)	90.6% (inactive)	111% (inactive)	17.8% (inactive)	93.5	111	-5.07% (inactive)	-2.26% (inactive)
COC(=O)c1cc(S(=O)(=O)N2CCOCC2)c(N2CCOCC2)cc1N1CCOCC1	124% (inactive)	102% (inactive)	85.5% (inactive)	13.4% (inactive)	72.1	85.5	-0.14% (inactive)	-2.91% (inactive)
Cc1onc(-c2ccccc2)c1C(=O)NCCN1CCOCC1	94% (inactive)	102% (inactive)	98% (inactive)	10.1% (inactive)	87.9	98	-4.93% (inactive)	-4% (inactive)
COc1ccc(C(C)NC(=O)c2ccoc2C)cc1OC (configuration not stated)	83% (inactive)	91.3% (inactive)	89.8% (inactive)	-4.93% (inactive)	94.7	89.8	-6.16% (inactive)	1.82% (inactive)
Cc1nc(N)[nH]c(=O)c1CCC(=O)OCC(C)C	107% (inactive)	89.7% (inactive)	91.2% (inactive)	-2.31% (inactive)	93.5	91.2	-0.78% (inactive)	-0.66% (inactive)
O=C(NC1CCCCC1NC(=O)c1ccco1)c1ccco1 (configuration not stated)	93% (inactive)	94.2% (inactive)	90% (inactive)	-4.53% (inactive)	94.5	90	0.53% (inactive)	3.27% (inactive)
Fc1cccc(NCc2cn3ccccc3n2)c1	81% (inactive)	105% (inactive)	87.6% (inactive)	-1.66% (inactive)	89.2	87.6	-5% (inactive)	21.4% (inactive)
Brc1c(NC2=NCCN2)ccc2nccnc12	105% (inactive)	106% (inactive)	95% (inactive)	-7.09% (inactive)	102	95	-0.39% (inactive)	15.3% (inactive)
CC(=O)c1ccc(-n2nnnc2SCC(=O)N2CCc3ccccc3C2)cc1	94% (inactive)	106% (inactive)	88.9% (inactive)	-12.1% (inactive)	101	88.9	-6.3% (inactive)	-14.7% (inactive)
CCc1ccccc1NC(=O)CSC1=C(C#N)C(c2ccc(O)c(OC)c2)C2=C(CCCC2=O)N1 (configuration not stated)	112% (inactive)	105% (inactive)	47.9% (active)	-30.2% (inactive)	78.1	47.9	-8.08% (inactive)	5.65% (inactive)
CCn1c(=O)c2cc(S(=O)(=O)NCc3ccccc3)ccc2n(CC)c1=O	93% (inactive)	62.8% (inactive)	19.4% (active)	-77.1% (inactive)	96.5	19.4	-1.3% (inactive)	18.7% (inactive)
CN(C)C(=O)COc1ccc2cc(-c3ccccc3)c(=O)oc2c1	93% (inactive)	98.1% (inactive)	90.7% (inactive)	-2.2% (inactive)	92.9	90.7	-7.12% (inactive)	-4.18% (inactive)
CCCc1ccccc1OCCNC(C)=O	103% (inactive)	99.5% (inactive)	102% (inactive)	11.2% (inactive)	90.4	102	-3.87% (inactive)	0% (inactive)
COc1ccc(-c2[nH]nc3c2C(c2ccncc2)C(C#N)=C(N)O3)cc1 (configuration not stated)	71% (inactive)	122% (inactive)	92.2% (inactive)	2.15% (inactive)	90	92.2	-5.81% (inactive)	-0.18% (inactive)
CN1CCN(c2nc3c(c(=O)n(C)c(=O)n3C)n2Cc2cccc3ccccc23)CC1	129% (inactive)	77.5% (inactive)	84% (inactive)	26.6% (inactive)	57.4	84	0% (inactive)	0.16% (inactive)

SMILES	viability [1]	viability [2]	viability [3]	differential viability (reversal) ([4]; H69AR cells + 2 uM doxorubicin)	viability [4, 7] [%]	viability [4, 8] [%]	inhibition [5]	inhibition [6]
COc1ccc(NC(=O)CSc2nc(C)cc(C(F)(F)F)n2)cc1	91% (inactive)	103% (inactive)	87.4% (inactive)	3.33% (inactive)	84.1	87.4	-6.44% (inactive)	-4.91% (inactive)
COC(=O)c1cc(Br)c(=O)n(CCc2ccc(F)cc2)c1	78% (inactive)	118% (inactive)	100% (inactive)	8.46% (inactive)	92	100	-5.27% (inactive)	3.09% (inactive)
Cc1cc(C)c(NC2=NCC(=O)N2C2CCCCC2)c(C)c1	106% (inactive)	107% (inactive)	86.3% (inactive)	-5.14% (inactive)	91.5	86.3	-7.53% (inactive)	-3.09% (inactive)
COc1ccc(CCN(Cc2cc3cccc(C)c3[nH]c2=O)C(=O)N2CCCC2)cc1OC	106% (inactive)	104% (inactive)	98.8% (inactive)	1.51% (inactive)	97.3	98.8	-2.6% (inactive)	-0.36% (inactive)
CCC(CCC(=O)Nc1cccc(C(=O)O)c1)C(=O)O (configuration not stated)	62% (inactive)	107% (inactive)	103% (inactive)	2.19% (inactive)	101	103	-0.82% (inactive)	2.36% (inactive)
Cc1csc(NC(=O)C2CCCO2)n1 (configuration not stated)	87% (inactive)	86.9% (inactive)	91.4% (inactive)	9.97% (inactive)	81.4	91.4	-4.16% (inactive)	10.3% (inactive)
Cc1ccc(NC(=O)CSc2nnc(-c3ccc(S(=O)(=O)N4CCOCC4)cc3)n2C)cc1	102% (inactive)	104% (inactive)	98.4% (inactive)	3.83% (inactive)	94.6	98.4	-3.33% (inactive)	-1.64% (inactive)
C1CNCCNCCNCCN1	101% (inactive)	113% (inactive)	95.7% (inactive)	0.16% (inactive)	95.5	95.7	-0.26% (inactive)	2.83% (inactive)
COCCn1nnnc1C(c1cc2ccc(OC)cc2[nH]c1=O)N1CCc2ccccc2C1 (configuration not stated)	89% (inactive)	90.4% (inactive)	85.6% (inactive)	-13.3% (inactive)	98.9	85.6	-1.64% (inactive)	4.52% (inactive)
CC(=O)SCC(=O)N=c1sc2cc(F)ccc2n1C	90.5% (inactive)	75.5% (inactive)	93.4% (inactive)	-2.64% (inactive)	96.1	93.4	-5.26% (inactive)	7.78% (inactive)
COc1ccc(NC(=O)CCc2ccccc2)cc1NC(=O)c1ccco1	64% (inactive)	58.4% (inactive)	56.6% (inactive)	-20.6% (inactive)	77.2	56.6	-7.12% (inactive)	9.68% (inactive)
CCOC(=O)C1=C(c2ccccc2)N2CCS(=O)(=O)N=C2S1	92% (inactive)	96.9% (inactive)	90.2% (inactive)	6.51% (inactive)	83.7	90.2	-2.13% (inactive)	0% (inactive)
COc1cc(C(=O)N2CCCC(c3nc(-c4cccs4)no3)C2)cc(OC)c1OC (configuration not stated)	90.5% (inactive)	94.2% (inactive)	89.7% (inactive)	20.3% (inactive)	69.4	89.7	-1.05% (inactive)	16% (inactive)
CN1[C@@H]2CC(OC(=O)[C@H](CO)c3ccccc3)C[C@H]1[C@@H]1O[C@@H]12 (some centres not stated)	104% (inactive)	96.7% (inactive)	102% (inactive)	6.26% (inactive)	95.3	102	-2.08% (inactive)	-2.83% (inactive)
CN(CCNC(=O)c1ccc(N2CCCC2=O)cc1)CCc1ccccc1	72% (inactive)	99% (inactive)	101% (inactive)	8.74% (inactive)	92.6	101	-7.95% (inactive)	4.36% (inactive)
Cc1ccc(C(C(=O)NC2CCCCC2)N(C(=O)c2csnn2)C2CCCC2)o1 (configuration not stated)	108% (inactive)	101% (inactive)	80.4% (inactive)	1.01% (inactive)	79.4	80.4	-0.65% (inactive)	-2.46% (inactive)
CC(O)c1cc2c(cc1NC(=O)c1cnn3c1NC(c1ccco1)CC3C(F)(F)F)OCO2 (configuration not stated)	93% (inactive)	97.2% (inactive)	86.3% (inactive)	0.405% (inactive)	85.9	86.3	0.65% (inactive)	-1.97% (inactive)
